Results of several laboratories.
Protocols differ between the studies behind these lines.
Target: Death-associated protein kinase 3 (DAPK3, Homo sapiens, UniProt O43293)

Cc1ccc(Nc2nccc(N(C)c3ccc4c(C)n(C)nc4c3)n2)cc1S(N)(=O)=O  inhibition (enzyme activity, inhibitor; 0.3 µM): -7%
O=S(=O)(NC1CCC(c2cc(F)ccc2F)(S(=O)(=O)c2ccc(Cl)cc2)CC1)C(F)(F)F (centres unmarked)  remaining binding (cell-free assay, competition with immobilised ligand; 1 µM): 97%
COc1cc2ncnc(Nc3ccc(Oc4ccccc4)c(C)c3C)c2cc1OC  inhibition (enzyme activity, inhibitor; 1 µM): 1%
Cc1ccc(C(=O)Nc2ccc(CN3CCN(C)CC3)c(C(F)(F)F)c2)cc1C#Cc1cnc2cccnn12  remaining activity (enzyme activity, inhibitor; 23.5 nM): 99%
Clc1ccc(Nc2nnc(Cc3ccncc3)c3ccccc23)cc1  remaining signal (cell-free assay; 0.5 µM): 107%
O=C(Nc1cnn(-c2csc(C(=O)NC3COC3)c2)c1)Nc1c(F)cccc1Cl  remaining activity (enzyme activity, inhibitor; 5 µM): 108%
CCN(CC)c1ccc(C2=NNC(=O)CC2C)cc1[N+](=O)[O-] (centres unmarked)  remaining activity (enzyme activity, inhibitor; 10 µM): 100%
CC(C)(C)c1nc2c(s1)c1nc(N)ncc1c1ccc(NS(=O)(=O)c3c(F)cccc3F)c(F)c12  remaining activity (enzyme activity, inhibitor, radiometric; 1 µM): 58%
CSc1cccnc1N1CCN(Cc2nc3ccccc3[nH]2)CC1  remaining binding (cell-free assay, competition with immobilised ligand; 1 µM): 100%
COc1cc(-c2cc(-c3ccc(N4CCNCC4)cc3)cnc2C)cc(OC)c1OC  inhibition (enzyme activity, inhibitor; 1 µM): 2%
CS(=O)(=O)CCNCc1ccc(-c2ccc3ncnc(Nc4ccc(OCc5cccc(F)c5)c(Cl)c4)c3c2)o1  remaining signal (cell-free assay; 0.5 µM): 97.4%
Cc1cnc(NC2CCOCC2)nc1-n1cnc(C(=O)NC(CN)c2cc(F)cc(Cl)c2)c1 (centres unmarked)  remaining activity (enzyme activity, inhibitor, radiometric; 1 µM): 107%
Cc1ccc(NC(=O)c2ccc(C)c(C(F)(F)F)c2)cc1C#Cc1nn(C2CCC(O)CC2)c2ncnc(N)c12 (centres unmarked)  remaining signal (cell-free assay; 10 µM): 110%
CN([C@@H]1CCc2c(CC(=O)O)c3ccccc3n2C1)S(=O)(=O)c1ccc(F)cc1  remaining binding (cell-free assay, competition with immobilised ligand; 1 µM): 87%
O=C1NC(=O)c2cc(Nc3ccc(F)cc3)c(Nc3ccc(F)cc3)cc21  remaining signal (cell-free assay; 0.5 µM): 101%
C[C@H](c1cccc(C#N)c1)n1cc(Cl)cc(C(N)=O)c1=N  remaining binding (cell-free assay, competition with immobilised ligand; 1 µM): 100%
CCN(CC)CCNC(=O)c1c(C)[nH]c(/C=C2\C(=O)Nc3ccc(F)cc32)c1C  inhibition (enzyme activity, inhibitor; 0.3 µM): 35%
Cc1nc(Cc2cccc(C(F)(F)F)c2)sc1-c1ccc(C(N)=O)nc1  remaining binding (cell-free assay, competition with immobilised ligand; 1 µM): 88%
O=C1Nc2ccc(Cl)cc2C1=Cc1cc(Cl)c(O)c(Cl)c1  remaining signal (cell-free assay; 0.5 µM): 82.3%
O=c1nc(-c2ccccn2)sc2ccccc12  remaining binding (binding, competition with immobilised ligand; 1 µM): 91%
Cn1c2c(c3ccc(Cl)c(Cl)c31)C(C#N)C1(CCNCC1)NC2=O (racemic)  ΔTm (thermal stability, DSF; 10 µM): > 8 °C
N#CC1(c2ccccn2)CCN(Cc2cc(C(=O)N3CCCC3)c(=O)n3ccccc23)CC1  remaining binding (cell-free assay, competition with immobilised ligand; 1 µM): 86%
COc1cc2ncnc(Nc3ccc(F)c(Cl)c3)c2cc1OCCCN1CCOCC1  remaining signal (cell-free assay; 0.5 µM): 95.7%
